# Source: ChEMBL document CHEMBL4715797, “Structure-Activity Relationships of [des-Arg]Dynorphin A Analogues at the κ Opioid Receptor” (J Med Chem, 2016)
# The source made the active and inactive calls. Where a SMILES comes first, the peptide text is derived from it. [ ]: non-standard residue; d: D form. The star is where a group is joined. X1 = Cc1cc(O)cc(C)c1C[C@H](C)C(=O)*; Orn = NCCC[C@H](N)C(=O)O
# Columns and labels:
# [1] = Toxicity in mouse HN9.10 cells expressing human KOR assessed as cell viability at 1 mM after 24 hrs by XTT assay; assay type: cell-based; details: read-out: Activity
# [2] = Half life in rat plasma by RP-HPLC analysis; assay type: ADME, cell-free
# Method in brief: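 Stock at 50 mg/mL diluted 5-fold into heparinized rat plasma at 37 °C. Aliquots taken at 1, 2, 4, 6, 12 and 24 h were quenched with EtOH (ACN for one analogue) and centrifuged.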
# Mu-type opioid receptor = Mu-type opioid receptor (Homo sapiens, UniProt P35372); assay: Displacement of [3H]diprenorphine from human MOR expressed in mouse NG108-15 cell membranes incubated for 2 hrs by liquid scintillation counting based radioligand competition assay
# [3] = molecular target: Delta-type opioid receptor (Homo sapiens, UniProt P41143); assay: Displacement of [3H]deltorphin-II from human DOR expressed in CHO cell membranes incubated for 2 hrs by liquid scintillation counting based radioligand competition assay
# Method in brief: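 Crude membranes from transfected cells, 50 µg protein, in 50 mM Tris-HCl pH 7.4 with bacitracin 50 µg/mL, captopril 10 µM, PMSF 100 µM and BSA 5 mg/mL. Ten concentrations (10−4–10−13 M) were run against 500 pM [3H]deltorphin II for 2 h at rt with shaking. Nonspecific binding was taken with 10 µM naloxone. Filtered on PEI-soaked GF/B, washed in cold saline, scintillation counted.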
# Mus musculus [4] = organism: Mus musculus; assay: Antinociceptive activity in ICR mouse assessed as elevation in tail withdrawal latency at 10 ug, it measured after 30 mins by tail flick test; assay type: functional, organism-based; details: dose 10.0 µg
# Mus musculus [5] = assay: Inhibition of KOR selective agonist FE200665-induced antinociceptive activity in ICR mouse assessed as effect on tail withdrawal latency at 10 ug, it dosed 15 mins before FE200665 dosing and measured up to 24 hrs by tail flick test; assay type: functional, organism-based; details: dose 10.0 µg, time hrs <=24
# Method in brief: (§1)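 Adult male ICR mice given vehicle (MPH2O) or compound by lumbar puncture, 10 µg in 5 µL, n = 6/treatment, at t = −15 min. At t = 0 they received FE200665, 10 µg in 5 µL by lumbar puncture. Tail flick from 52 °C water retested up to 9 times over 24 h, 10.0 s cutoff. % antinociception = 100×(test−baseline)/(cutoff−baseline). Nonparametric two-way ANOVA with Bonferroni post hoc.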
# Mus musculus [6] = organism: Mus musculus; assay: Antinociceptive activity in ICR mouse assessed as elevation in tail withdrawal latency at 0.1 ug, it measured after 30 mins by tail flick test; assay type: functional, organism-based; details: dose 0.1 µg
# Mus musculus [7] = assay: Inhibition of KOR selective agonist FE200665-induced antinociceptive activity in ICR mouse assessed as effect on tail withdrawal latency at 10 ug, it dosed 15 mins before FE200665 dosing and measured at 24 hrs by tail flick test; assay type: functional, organism-based; details: dose 10.0 µg; method in brief: as §1
# Mus musculus [8] = organism: Mus musculus; assay: Antinociceptive activity in ICR mouse assessed as elevation in tail withdrawal latency at 1 ug, it measured after 30 mins by tail flick test; assay type: functional, organism-based; details: dose 1.0 µg
# [9] = molecular target: T1, Kappa-type opioid receptor (Homo sapiens, UniProt P41145); assay: Agonist activity at human KOR expressed in CHO cell membranes at 10 uM incubated for 1 hr by liquid scintillation counting based [35S]GTP-gamma-S assay; details: Cell membrane
# Method in brief: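 Frozen KOR-CHO cell pellets are homogenized and spun at 20 000g. 15 µg of membrane protein is incubated with test compound or vehicle and 0.1 nM [35S]GTPγS in 50 mM Tris-HCl pH 7.4 with 100 mM NaCl, 5 mM MgCl2, 1 mM EDTA and 40 µM GDP, for 1 h at 30 °C. Filtration and scintillation counting follow, and the result is expressed as % of U50,488 stimulation.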
# Cavia porcellus = organism: Cavia porcellus; assay: Agonist activity at OPRK in isolated Hartley guinea pig ileum/longitudinal muscle with myenteric plexus assessed as inhibition of electrically stimulated muscle contraction at 1 uM relative to control; assay type: tissue-based
# Method in brief: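 Male Hartley guinea pig LMMP strips under 1 g tension in oxygenated Krebs bicarbonate buffer, 37 °C, field-stimulated at 0.1 Hz, 0.4 ms, supramaximal voltage. Compound tested at 1 µM. Activity given as percent of agonist response relative to the mean signal over the 3 min before drug. Tissue integrity checked first with a PL-017 dose-response curve.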
# [10] = molecular target: T1, Kappa-type opioid receptor; assay: Antagonist activity at human KOR expressed in CHO cell membranes assessed as reduction in U50,488 induced response incubated for 1 hr by liquid scintillation counting based [35S]GTP-gamma-S assay; parameters: species or system Cell membrane
# [11] = molecular target: T1, Kappa-type opioid receptor; assay: Antagonist activity at human KOR expressed in CHO cell membranes assessed as reduction in U50,488 induced response incubated for 1 hr by liquid scintillation counting based [35S]GTP-gamma-S assay relative to naloxone; details: Cell membrane
# Method in brief: (§2)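 The assay uses KOR-CHO membranes (15 µg protein) with 0.1 nM [35S]GTPγS and 40 µM GDP, for 1 h at 30 °C, in the presence of 100 nM U50,488 as agonist. Bound label is counted after filtration. Data are normalized to 100 nM U50,488 (100%) and fit to a three-parameter inhibition curve. Imax is given relative to naloxone.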
# [12] = molecular target: T1, Kappa-type opioid receptor; assay: Antagonist activity at human KOR expressed in CHO cell membranes assessed as reduction in U50,488 induced response at 10 uM incubated for 1 hr by liquid scintillation counting based [35S]GTP-gamma-S assay relative to naloxone; details: Cell membrane; method in brief: as §2
# Mus musculus [13] = assay: Inhibition of KOR selective agonist FE200665-induced antinociceptive activity in ICR mouse assessed as effect on tail withdrawal latency at 10 ug, it dosed 15 mins before FE200665 dosing and measured after 45 mins by tail flick test; assay type: functional, organism-based; details: dose 10.0 µg, time 60.0 min; method in brief: as §1
# Mus musculus [14] = assay: Inhibition of KOR selective agonist FE200665-induced antinociceptive activity in ICR mouse assessed as effect on tail withdrawal latency at 10 ug, it dosed 15 mins before FE200665 dosing and measured at 15 mins by tail flick test; assay type: functional, organism-based; details: dose 10.0 µg, time 30.0 min; method in brief: as §1
# Mus musculus [15] = assay: Inhibition of KOR selective agonist FE200665-induced antinociceptive activity in ICR mouse assessed as effect on tail withdrawal latency at 10 ug, it dosed 15 mins before FE200665 dosing and measured up to 45 mins by tail flick test; assay type: functional, organism-based; details: dose 10.0 µg, time min <=45; method in brief: as §1
# Sequence of Mu-type opioid receptor (P35372 whole entry): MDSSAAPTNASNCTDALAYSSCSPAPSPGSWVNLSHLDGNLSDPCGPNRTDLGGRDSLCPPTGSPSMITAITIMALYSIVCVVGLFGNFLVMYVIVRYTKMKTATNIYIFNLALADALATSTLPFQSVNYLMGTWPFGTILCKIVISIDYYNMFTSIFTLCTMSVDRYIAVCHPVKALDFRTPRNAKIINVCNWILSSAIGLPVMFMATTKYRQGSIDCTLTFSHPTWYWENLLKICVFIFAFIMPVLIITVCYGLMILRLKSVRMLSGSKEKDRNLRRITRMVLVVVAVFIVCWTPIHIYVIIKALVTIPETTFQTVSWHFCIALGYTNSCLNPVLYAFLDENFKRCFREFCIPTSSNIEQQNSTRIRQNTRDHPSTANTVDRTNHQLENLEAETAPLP
# T1 sequence (P41145 whole entry): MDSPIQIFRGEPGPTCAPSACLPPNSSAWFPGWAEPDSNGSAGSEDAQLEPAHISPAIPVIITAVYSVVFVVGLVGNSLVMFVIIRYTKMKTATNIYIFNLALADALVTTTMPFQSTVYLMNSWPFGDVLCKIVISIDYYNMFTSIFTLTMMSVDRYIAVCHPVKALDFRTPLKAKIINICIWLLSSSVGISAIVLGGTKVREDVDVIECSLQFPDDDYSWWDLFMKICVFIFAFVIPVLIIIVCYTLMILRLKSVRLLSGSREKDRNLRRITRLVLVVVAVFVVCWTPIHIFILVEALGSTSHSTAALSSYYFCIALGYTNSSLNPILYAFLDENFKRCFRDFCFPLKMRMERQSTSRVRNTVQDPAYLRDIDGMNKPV
# Sequence of Delta-type opioid receptor (P41143 whole entry): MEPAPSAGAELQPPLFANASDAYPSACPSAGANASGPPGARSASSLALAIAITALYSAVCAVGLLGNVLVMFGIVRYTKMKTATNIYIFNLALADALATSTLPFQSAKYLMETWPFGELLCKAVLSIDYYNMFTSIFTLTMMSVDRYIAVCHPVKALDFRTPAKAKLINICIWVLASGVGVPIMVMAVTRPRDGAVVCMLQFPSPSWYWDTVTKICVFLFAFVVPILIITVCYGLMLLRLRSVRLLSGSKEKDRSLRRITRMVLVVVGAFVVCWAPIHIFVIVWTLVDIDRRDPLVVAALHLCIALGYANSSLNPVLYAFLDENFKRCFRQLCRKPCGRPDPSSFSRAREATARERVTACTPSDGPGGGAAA
molecule,measurement,setting,value
CC[C@H](C)[C@H](NC(=O)[C@H](CCCN=C(N)N)NC(=O)[C@H](CCCN=C(N)N)NC(=O)[C@H](CC(C)C)NC(=O)[C@H](Cc1ccccc1)NC(=O)CNC(=O)CNC(=O)[C@@H](N)Cc1ccc(O)cc1)C(=O)N[C@@H](CCCN=C(N)N)C(=O)N1CCC[C@H]1C(=O)N[C@@H](CCCCN)C(N)=O,"viability at 24 h, 1000 µM",[1],100%
CC(=O)N[C@@H](Cc1ccc(O)cc1)C(=O)NCC(=O)NCC(=O)N[C@@H](Cc1ccccc1)C(=O)N[C@@H](CC(C)C)C(=O)N[C@@H](CCCNC(=N)N)C(=O)N[C@H](C)C(=O)N[C@@H](CCCNC(=N)N)C(=O)N1CCC[C@@H]1C(=O)N[C@@H](CCCCN)C(N)=O (Ac-YGGFLR[dA]R[dP]K-NH2),half-life,[2],350 h
same,Ki,Mu-type opioid receptor; ng108-15,Not Active
CC(=O)N[C@@H](Cc1ccc(O)cc1)C(=O)NCC(=O)N1CCC[C@H]1C(=O)N[C@@H](Cc1ccccc1)C(=O)N[C@@H](CC(C)C)C(=O)N[C@@H](CCCNC(=N)N)C(=O)N[C@H](C)C(=O)N[C@@H](CCCNC(=N)N)C(=O)N1CCC[C@H]1C(=O)N[C@@H](CCCCN)C(N)=O (Ac-YGPFLR[dA]RPK-NH2),Ki,Mu-type opioid receptor; ng108-15,Not Active
CC(=O)N[C@@H](Cc1ccc(O)cc1)C(=O)NCC(=O)N1CCC[C@H]1C(=O)N[C@@H](Cc1ccccc1)C(=O)N[C@@H](CC(C)C)C(=O)N[C@@H](CCCNC(=N)N)C(=O)N[C@H](C)C(=O)N[C@@H](CCCNC(=N)N)C(=O)N1CCC[C@@H]1C(=O)N[C@@H](CCCCN)C(N)=O (Ac-YGPFLR[dA]R[dP]K-NH2),Ki,Mu-type opioid receptor; ng108-15,Not Active
CC(=O)N[C@@H](Cc1ccc(O)cc1)C(=O)NCC(=O)N1CCC[C@H]1C(=O)N[C@@H](Cc1ccccc1)C(=O)N[C@@H](CC(C)C)C(=O)N[C@@H](CCCN)C(=O)N[C@H](C)C(=O)N[C@@H](CCCNC(=N)N)C(=O)N1CCC[C@H]1C(=O)N[C@@H](CCCCN)C(N)=O (Ac-YGPFL[Orn][dA]RPK-NH2),Ki,[3],> 10 µM
same,Ki,Mu-type opioid receptor; ng108-15,Not Active
CC[C@H](C)[C@H](NC(=O)[C@H](CCCNC(=N)N)NC(=O)[C@H](CC(C)C)NC(=O)[C@H](Cc1ccccc1)NC(=O)CNC(=O)CNC(=O)[C@@H](C)Cc1c(C)cc(O)cc1C)C(=O)N[C@@H](CCCNC(=N)N)C(N)=O (X1-GGFLRIR-NH2),Activity,Mus musculus [4],inactive
same,Activity,Mus musculus [5],Active
same,Activity,Mus musculus [6],inactive
same,Activity,Mus musculus [7],inactive
same,Activity,Mus musculus [8],inactive
CC[C@H](C)[C@H](NC(=O)[C@H](CCCNC(=N)N)NC(=O)[C@H](CC(C)C)NC(=O)[C@H](Cc1ccccc1)NC(=O)CNC(=O)CNC(=O)[C@@H](C)Cc1c(C)cc(O)cc1C)C(=O)N[C@@H](CCCNC(=N)N)C(=O)N1CCC[C@H]1C(=O)N[C@@H](CCCCN)C(N)=O (X1-GGFLRIRPK-NH2),Activity,[9],inactive
same,inhibition,Cavia porcellus,0%
same,"viability at 24 h, 1000 µM",[1],100%
CC[C@H](C)[C@H](NC(=O)[C@H](CCCNC(=N)N)NC(=O)[C@H](CC(C)C)NC(=O)[C@H](Cc1ccccc1)NC(=O)CNC(=O)CNC(=O)[C@@H](C)Cc1c(C)cc(O)cc1C)C(=O)N[C@@H](CCCNC(=N)N)C(=O)N1CCC[C@H]1C(=O)N[C@@H](CCCCN)C(=O)O (X1-GGFLRIRPK-OH),Activity,[9],inactive
same,inhibition,Cavia porcellus,8.7%
Ac-YGGFLRIRPK-NH2,Activity,[9],inactive
same,inhibition,Cavia porcellus,0%
Ac-YGPFLRIRPK-NH2,Ki,[3],> 10 µM
same,Ki,Mu-type opioid receptor; ng108-15,Not Active
H-YGGFLRIRPK-NH2,Activity,[9]; filed as agonist,Active
same,IC50,[10],Not Active
same,"viability at 24 h, 1000 µM",[1],100%
same,Imax,[11],inactive
H-YGGFLRIRPK-OH,Activity,[9]; filed as agonist,Active
same,IC50,[10],Not Active
same,"viability at 24 h, 1000 µM",[1],100%
same,Imax,[11],inactive
H-YGGFLRIRPKLK-OH,Activity,[9]; filed as agonist,Active
same,IC50,[10],Not Active
same,Imax,[11],inactive
H-YGPFLRIR-NH2,Imax,[12],29%
same,half-life,[2],2.1 h
same,Ki,Mu-type opioid receptor; ng108-15,Not Active
H-YGPFLRIRPK-NH2,Activity,Mus musculus [13],inactive
same,Imax,[12],38%
same,Activity,Mus musculus [4],Active
same,Activity,Mus musculus [14],Active
same,Activity,Mus musculus [15],Active
same,half-life,[2],1.4 h
same,"viability at 24 h, 1000 µM",[1],100%
same,Ki,Mu-type opioid receptor; read-out: Ki,> 10 µM
same,Activity,Mus musculus [8],Active
